Measurements as given in ChEMBL document CHEMBL3108754, “Herbicidin congeners, undecose nucleosides from an organic extract of Streptomyces sp. L-9-10” (J Nat Prod, 2014).
Activity calls are given as the source filed them. No cut-off for these calls is given here.

Key:
[1] = tested on: Radical scavenging activity; assay: Antioxidant activity assessed as DPPH radical scavenging activity; format: functional
MCF7 = assay: Cytotoxicity against human MCF7 cells; format: functional, cell-based
HEK293 [2] = assay: Inhibition of TNF-alpha-induced NF-kappaB activity in HEK293 cells at 50 uM after 6 hrs by luciferase reporter gene assay; format: cell-based; conditions: Homo sapiens
In short: (§1)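 Stable NF-κB luciferase reporter HEK293 cells were seeded at 20×10^3 cells/well in DMEM with 10% FBS, penicillin/streptomycin and 2 mM L-glutamine, grown 48 h, then given fresh medium and compounds. Cells were activated with human recombinant TNF-α at 2 ng/mL (0.14 nM) for 6 h, washed, lysed, and read by luciferase luminescence. Values are IC50 for inhibiting TNF-induced activity, or % inhibition at 50 μM.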

Streptomyces = assay: Antimicrobial activity against Streptomyces 85E at 80 ug/disk after 30 hrs by hyphae formation inhibition assay; format: functional, organism-based
HEK293 [3] = assay: Cytotoxicity against HEK293 cells; format: cell-based; conditions: Homo sapiens
In short: (§2)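 HEK293 reporter cells were tested under the NF-κB assay conditions: TNF-α activation at 2 ng/mL and 6 h exposure to compounds. Values are cytotoxic IC50 or % survival at 50 μM.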

[4] = biological target: Nitric oxide synthase, inducible (Homo sapiens) (UniProt P35228); assay: Inhibition of iNOS (unknown origin)
[5] = Inhibition of TNF-alpha-induced NF-kappaB activity in HEK293 cells after 6 hrs by luciferase reporter gene assay; format: cell-based; conditions: Homo sapiens, HEK293, 6 h; in short: as §1
HEK293 [6] = assay: Inhibition of TNF-alpha-induced NF-kappaB activity in HEK293 cells assessed as cell survival at 50 uM after 6 hrs by luciferase reporter gene assay; format: cell-based; conditions: Homo sapiens; in short: as §2
NF-kappaB = assay: Selectivity ratio of IC50 for HEK293 cells to IC50 for NF-kappaB activity in HEK293 cells; format: ADME, cell-based; conditions: human, read-out: Ratio IC50
In short: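 HEK293 (Panomic) cells stably carrying an NF-κB luciferase reporter, grown in DMEM with 10% FBS, penicillin/streptomycin and 2 mM L-glutamine, seeded at 20×10^3 per well, then left 48 h. Medium renewed, cells given a range of compound concentrations plus TNF-α at 2 ng/mL (0.14 nM) for 6 h. Lysates read by luciferase luminescence. Cytotoxicity IC50 run under the same conditions.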

Chain of Nitric oxide synthase, inducible (Homo sapiens) (P35228 whole entry): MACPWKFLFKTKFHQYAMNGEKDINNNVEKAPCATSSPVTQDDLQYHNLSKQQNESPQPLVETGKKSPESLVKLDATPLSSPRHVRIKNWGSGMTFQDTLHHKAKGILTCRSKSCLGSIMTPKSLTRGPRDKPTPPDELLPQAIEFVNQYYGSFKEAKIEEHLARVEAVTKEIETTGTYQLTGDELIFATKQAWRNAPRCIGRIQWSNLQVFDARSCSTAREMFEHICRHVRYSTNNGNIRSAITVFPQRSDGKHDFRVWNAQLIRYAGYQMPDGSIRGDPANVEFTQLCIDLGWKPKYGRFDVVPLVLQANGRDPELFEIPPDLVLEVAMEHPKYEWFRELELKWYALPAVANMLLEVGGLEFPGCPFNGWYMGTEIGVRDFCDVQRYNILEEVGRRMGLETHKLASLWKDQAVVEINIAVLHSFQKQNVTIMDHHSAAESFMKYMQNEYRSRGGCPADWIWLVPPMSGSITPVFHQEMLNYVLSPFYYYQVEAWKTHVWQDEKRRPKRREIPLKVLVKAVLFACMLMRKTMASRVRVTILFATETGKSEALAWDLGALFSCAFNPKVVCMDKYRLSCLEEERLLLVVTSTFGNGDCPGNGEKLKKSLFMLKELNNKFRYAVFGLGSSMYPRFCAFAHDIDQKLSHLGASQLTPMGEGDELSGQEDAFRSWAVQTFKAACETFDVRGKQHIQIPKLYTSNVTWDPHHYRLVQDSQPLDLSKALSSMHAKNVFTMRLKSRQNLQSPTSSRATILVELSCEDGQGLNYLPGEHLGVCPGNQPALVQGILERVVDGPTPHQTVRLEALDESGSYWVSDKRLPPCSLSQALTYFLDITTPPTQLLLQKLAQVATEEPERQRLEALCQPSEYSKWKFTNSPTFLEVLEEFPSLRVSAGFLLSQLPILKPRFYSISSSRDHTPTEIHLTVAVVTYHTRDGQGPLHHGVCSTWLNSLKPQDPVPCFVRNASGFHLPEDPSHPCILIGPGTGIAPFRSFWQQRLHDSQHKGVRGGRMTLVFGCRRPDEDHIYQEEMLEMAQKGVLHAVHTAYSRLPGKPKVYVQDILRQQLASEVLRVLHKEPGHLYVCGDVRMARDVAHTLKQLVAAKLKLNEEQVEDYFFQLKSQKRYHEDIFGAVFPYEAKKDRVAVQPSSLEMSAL

COC(=O)[C@@H]1CC(O)(O)[C@]2(O)O[C@@H]3[C@@H](OC)[C@H](n4cnc5c(N)ncnc54)O[C@@H]3C[C@H]2O1
Activity [1]: inactive
Activity (MCF7): inactive
inhibition (HEK293 [2]): 96.2%
Activity (Streptomyces): inactive
IC50 (HEK293 [3]): 13.7 µM
inhibition [4]: inactive
IC50 [5]: 2400 nM
cell survival (HEK293 [6]): 45.1%

COC(=O)[C@H]1O[C@@H]2C[C@H]3O[C@@H](n4cnc5c(N)ncnc54)[C@H](OC)[C@H]3O[C@@]2(O)[C@@H](O)[C@@H]1O
Activity [1]: inactive
Activity (MCF7): inactive
inhibition (HEK293 [2]): 94.2%
Activity (Streptomyces): inactive
IC50 (HEK293 [3]): > 50 µM
inhibition [4]: inactive
IC50 [5]: 2900 nM
cell survival (HEK293 [6]): 95.6%

C/C=C(\C)C(=O)O[C@H]1[C@H](O)[C@@H](C(=O)OC)O[C@@H]2C[C@H]3O[C@@H](n4cnc5c(N)ncnc54)[C@H](OC)[C@H]3O[C@]21O
Activity [1]: inactive
Activity (MCF7): inactive
inhibition (HEK293 [2]): 83.4%
Activity (Streptomyces): inactive
IC50 (HEK293 [3]): 2.3 µM
inhibition [4]: inactive
IC50 [5]: 500 nM
cell survival (HEK293 [6]): 59.8%

C/C=C(\C)C(=O)O[C@H]1[C@H](O)[C@@H](C(=O)OC)O[C@@H]2C[C@H]3O[C@@H](n4cnc5c(N)ncnc54)[C@H](O)[C@H]3O[C@]21O
Activity [1]: inactive
Activity (MCF7): inactive
inhibition (HEK293 [2]): 92.4%
Activity (Streptomyces): inactive
IC50 (HEK293 [3]): 2.2 µM
inhibition [4]: inactive
IC50 [5]: 4900 nM
cell survival (HEK293 [6]): 42.3%

Cc1ccc(S(=O)(=O)N[C@@H](Cc2ccccc2)C(=O)CCl)cc1 [TPCK]
IC50 (HEK293 [3]): 11.1 µM
IC50 [5]: 3800 nM
selectivity ratio (NF-kappaB): 2

Cc1ccc(S(=O)(=O)/C=C/C#N)cc1
IC50 (HEK293 [3]): 3.8 µM
IC50 [5]: 2000 nM
selectivity ratio (NF-kappaB): 2

COC(=O)[C@H]1O[C@@H]2C[C@H]3O[C@@H](n4cnc5c(N)ncnc54)[C@H](OC)[C@H]3O[C@@]2(O)[C@H](O)[C@@H]1O
Activity [1]: inactive
Activity (MCF7): inactive
inhibition (HEK293 [2]): 92.2%
Activity (Streptomyces): inactive
IC50 (HEK293 [3]): 43.7 µM
inhibition [4]: inactive
IC50 [5]: 3200 nM
cell survival (HEK293 [6]): 53%

C/C=C(\CO)C(=O)O[C@H]1[C@H](O)[C@@H](C(=O)OC)O[C@@H]2C[C@H]3O[C@@H](n4cnc5c(N)ncnc54)[C@H](OC)[C@H]3O[C@]21O
Activity [1]: inactive
Activity (MCF7): inactive
inhibition (HEK293 [2]): 80.9%
Activity (Streptomyces): inactive
IC50 (HEK293 [3]): 2.7 µM
inhibition [4]: inactive
IC50 [5]: 1800 nM
cell survival (HEK293 [6]): 45.8%
